The source made the active and inactive calls. No cut-off for these calls is given here.
What was measured:
[1] = tested on: Mus musculus; assay: Activation of dendritic cells in BALB/c mouse at 2 ug, iv after 72 hrs by flow cytometry; assay type: functional, organism-based
In short: (§1)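 BALB/c mice (n = 4/group) were given 100 μl of glycolipid at 20 μg/ml in saline i.v., or 100 μl of 1% DMSO. Spleens were harvested after 72 h and splenocyte subsets counted by flow cytometry: mature DCs as CD11c+/CD80+/CD86+, activated NK as U5A2-13Ag+/CD3−/CD69+, activated NKT as U5A2-13Ag+/CD3+/CD69+. Assays were run in duplicate, mean ± SD.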

[2] = Induction of IL13 secretion in human CD161+ CD3+ NKT cells at 10 ug/ml after 18 hrs relative to basal level; assay type: functional
In short: (§2)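 Human Vα24i NKT cell lines were expanded for 10 days on irradiated (3,000 rad) autologous immature DCs with 10 units/ml IL-2. The cells (1 × 10^5) were cocultured with 5 × 10^4 irradiated immature CD14+ DCs plus glycolipid at 10 μg/ml. Supernatants were collected at 18 h and read on a 22-plex Luminex bead panel. Triplicates, mean ± SD.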

[3] = Induction of IL2 secretion in human CD161+ CD3+ NKT cells at 10 ug/ml after 18 hrs relative to basal level; assay type: functional; in short: as §2
[4] = Induction of IL8 secretion in human CD161+ CD3+ NKT cells at 10 ug/ml after 18 hrs relative to basal level; assay type: functional; in short: as §2
[5] = tested on: Mus musculus; assay: Activation of NKT cells in BALB/c mouse at 2 ug, iv after 72 hrs by flow cytometry; assay type: functional, organism-based; in short: as §1
[6] = Induction of GM-CSF secretion in human CD161+ CD3+ NKT cells at 10 ug/ml after 18 hrs relative to basal level; assay type: functional; in short: as §2
[7] = Induction of RANTES secretion in human CD161+ CD3+ NKT cells at 10 ug/ml after 18 hrs relative to basal level; assay type: functional; in short: as §2
[8] = Induction of IL15 secretion in human CD161+ CD3+ NKT cells at 10 ug/ml after 18 hrs relative to basal level; assay type: functional; in short: as §2
[9] = Induction of IL3 secretion in human CD161+ CD3+ NKT cells at 10 ug/ml after 18 hrs relative to basal level; assay type: functional; in short: as §2
[10] = tested on: TC1; assay: Antitumor activity in TC1 cells xenografted C57BL/6 mouse assessed as suppression of tumor growth at 2 ug, iv; assay type: functional, cell-based
In short: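 C57BL/6 mice (n = 5/group) were inoculated i.v. with TC-1 lung cancer cells. They were then treated i.v. with 2 μg glycolipid per mouse, or 100 μl of 1% DMSO, twice weekly for 4 weeks. Kaplan–Meier survival and body weight were followed, with tumor-free mice as an additional control.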

[11] = Induction of MIPalpha secretion in human CD161+ CD3+ NKT cells at 10 ug/ml after 18 hrs relative to basal level; assay type: functional; in short: as §2
[12] = Induction of TNFalpha secretion in human CD161+ CD3+ NKT cells at 10 ug/ml after 18 hrs relative to basal level; assay type: functional; in short: as §2
[13] = Induction of IL4 secretion in human CD161+ CD3+ NKT cells at 10 ug/ml after 18 hrs relative to basal level; assay type: functional; in short: as §2
[14] = tested on: Mus musculus; assay: Activation of natural killer cells in BALB/c mouse at 2 ug, iv after 72 hrs by flow cytometry; assay type: functional, organism-based; in short: as §1
[15] = Induction of IL12p70 secretion in human CD161+ CD3+ NKT cells at 10 ug/ml after 18 hrs relative to basal level; assay type: functional; in short: as §2
[16] = tested on: NKT; assay: Stimulation of cell expansion of human invariant CD161+/ Valpha24+/ CD56+/ CD3+ NKT cells by flow cytometry method; assay type: functional, cell-based
In short: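 CD56+ NK/NKT mixtures (2 × 10^6) were isolated from human leukopaks with anti-CD56 microbeads. They were cocultured with 4 × 10^5 autologous immature CD14+ DCs pulsed with glycolipid at 3 μg/ml, or with 0.3% DMSO, on day 2 for 18 h. Suspension cells were then transferred and kept in 100 units/ml IL-2 with fresh medium every 3 days. On day 9, CD161+/Vα24TCR+ cells were gated by flow cytometry and total Vα24i NKT cells counted. Triplicates, mean ± SD.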

[17] = Induction of MCP1 secretion in human CD161+ CD3+ NKT cells at 10 ug/ml after 18 hrs relative to basal level; assay type: functional; in short: as §2
[18] = Induction of IL12p40 secretion in human CD161+ CD3+ NKT cells at 10 ug/ml after 18 hrs relative to basal level; assay type: functional; in short: as §2
[19] = tested on: 4T1; assay: Antitumor activity in mouse 4T1 cells xenografted BALB/c mouse assessed as suppression of tumor growth at 2 ug, iv; assay type: functional, cell-based
In short: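 BALB/c mice (n = 6) were inoculated s.c. with 4T1 breast cancer cells. From day 3 they were treated i.v. with glycolipid or vehicle twice weekly for 4 weeks. Tumor volume was recorded every 3 days for 1 month, and survival was monitored up to 54 days.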

[20] = Induction of IL6 secretion in human CD161+ CD3+ NKT cells at 10 ug/ml after 18 hrs relative to basal level; assay type: functional; in short: as §2
[21] = Induction of IFN-gamma secretion in human CD161+ CD3+ NKT cells at 10 ug/ml after 18 hrs relative to basal level; assay type: functional; in short: as §2
[22] = Induction of IL10 secretion in human CD161+ CD3+ NKT cells at 10 ug/ml after 18 hrs relative to basal level; assay type: functional; in short: as §2
[23] = tested on: Mus musculus; assay: Induction of GM-CSF secretion in BALB/c mouse serum at 2 ug, iv after 2 hrs relative to control; assay type: functional
In short: (§3)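 BALB/c mice received an i.v. injection of 100 μl of glycolipid diluted to 20 μg/ml in saline from DMSO stock, with 1% DMSO as vehicle. Serum cytokines/chemokines were measured at 2 and 18 h after injection.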

[24] = tested on: Mus musculus; assay: Induction of IL13 secretion in BALB/c mouse serum at 2 ug, iv after 2 hrs relative to control; assay type: functional; in short: as §3
[25] = tested on: Mus musculus; assay: Induction of MCP1 secretion in BALB/c mouse serum at 2 ug, iv after 2 hrs relative to control; assay type: functional; in short: as §3
[26] = tested on: Mus musculus; assay: Activation of B cells in BALB/c mouse at 2 ug, iv after 72 hrs by flow cytometry; assay type: functional, organism-based
[27] = tested on: Mus musculus; assay: Induction of KC secretion in BALB/c mouse serum at 2 ug, iv after 2 hrs relative to control; assay type: functional; in short: as §3
[28] = tested on: Mus musculus; assay: Induction of IL6 secretion in BALB/c mouse serum at 2 ug, iv after 2 hrs relative to control; assay type: functional; in short: as §3
[29] = tested on: Mus musculus; assay: Induction of IL2 secretion in BALB/c mouse serum at 2 ug, iv after 2 hrs relative to control; assay type: functional; in short: as §3
[30] = tested on: Mus musculus; assay: Induction of IFN-gamma secretion in BALB/c mouse serum at 2 ug, iv after 18 hrs relative to control; assay type: functional; in short: as §3
[31] = tested on: Mus musculus; assay: Induction of IL3 secretion in BALB/c mouse serum at 2 ug, iv after 2 hrs relative to control; assay type: functional; in short: as §3
[32] = tested on: Mus musculus; assay: Induction of RANTES secretion in BALB/c mouse serum at 2 ug, iv after 2 hrs relative to control; assay type: functional; in short: as §3
[33] = tested on: Mus musculus; assay: Induction of IL12p70 secretion in BALB/c mouse serum at 2 ug, iv after 18 hrs relative to control; assay type: functional; in short: as §3
[34] = tested on: Mus musculus; assay: Induction of MIPbeta secretion in BALB/c mouse serum at 2 ug, iv after 2 hrs relative to control; assay type: functional; in short: as §3
[35] = tested on: Mus musculus; assay: Induction of TNFalpha secretion in BALB/c mouse serum at 2 ug, iv after 18 hrs relative to control; assay type: functional; in short: as §3
[36] = tested on: Mus musculus; assay: Induction of IL1-beta secretion in BALB/c mouse serum at 2 ug, iv after 18 hrs relative to control; assay type: functional; in short: as §3
[37] = tested on: Mus musculus; assay: Induction of IL12p40 secretion in BALB/c mouse serum at 2 ug, iv after 18 hrs relative to control; assay type: functional; in short: as §3
[38] = tested on: Mus musculus; assay: Induction of IL10 secretion in BALB/c mouse serum at 2 ug, iv after 18 hrs relative to control; assay type: functional; in short: as §3
[39] = tested on: Mus musculus; assay: Induction of IL4 secretion in BALB/c mouse serum at 2 ug, iv after 2 hrs relative to control; assay type: functional; in short: as §3
[40] = tested on: Mus musculus; assay: Increase in CD8/CD4 T cell ratio in BALB/c mouse at 2 ug, iv after 72 hrs by flow cytometry; assay type: functional, organism-based

| SMILES | Activity [1] | Activity [2] | Activity [3] | Activity [4] | Activity [5] | Activity [6] | Activity [7] | Activity [8] | Activity [9] | Activity [11] | Activity [12] | Activity [13] | Activity [14] | Activity [15] | Activity [16] | Activity [17] | Activity [18] | Activity [20] | Activity [21] | Activity [22] | other results |
| --- | --- | --- | --- | --- | --- | --- | --- | --- | --- | --- | --- | --- | --- | --- | --- | --- | --- | --- | --- | --- | --- |
| CCCCCCCCCCCCCCCCCCCCCCCCCC(=O)N[C@@H](CO[C@H]1O[C@H](CO)[C@H](O)[C@H](O)[C@H]1O)[C@H](O)[C@H](O)CCCCc1ccccc1 | Active | 1.8 | 1.9 | 2.3 | Active | 5.8 | 2 | 2.3 | 2.6 | 3.5 | 3.4 | 2.8 | Active | 2.1 | Active | 1.8 | 1.8 | 1.9 | 3.9 | 2 | Activity [10]: Active; Activity [19]: Active |
| CCCCCCCCCCCCCCCCCCCCCCCCCC(=O)N[C@@H](CO[C@H]1O[C@H](CO)[C@H](O)[C@H](OS(=O)(=O)[O-])[C@H]1O)[C@H](O)[C@H](O)CCCCCCCCCCCCCC.[Na+] | Active | 1.6 | 2.4 | 2.2 | Active | 6.6 | 1.6 | 2.3 | 3.3 | 3.4 | 8.4 | 2.7 | Active | 2.8 | Active | 1.4 | 2 | 2.7 | 3.3 | 2.5 | Activity [23]: 7.3; Activity [24]: 2.4; Activity [25]: 14.8; Activity [26]: Active; Activity [27]: 16.4; Activity [28]: 2.2; Activity [29]: 22; Activity [30]: 160.8; Activity [31]: 1.8; Activity [32]: 1.6; Activity [33]: 1.4; Activity [34]: 2.5; Activity [35]: 36.3; Activity [36]: 3.2; Activity [37]: 2.1; Activity [38]: 2.4; Activity [39]: 42.9 |
| CCCCCCCCCCCCCC[C@@H](O)[C@@H](O)[C@H](CO[C@H]1O[C@H](CO)[C@H](O)[C@H](O)[C@H]1O)NC(=O)CCCCCCCCCCc1ccccc1 | Active | 1.6 | 3.9 | 1.8 | Active | 5.4 | 1.6 | 2.7 | 2.5 | 3.4 | 7.4 | 1.9 | Active | 3 | Active | 0.6 | 2.1 | 2.1 | 6.2 | 1.8 | Activity [23]: 2.7; Activity [24]: 7.7; Activity [25]: 23.6; Activity [26]: Active; Activity [27]: 6.9; Activity [28]: 5.8; Activity [29]: 50.5; Activity [30]: 166.1; Activity [31]: 1.9; Activity [32]: 2.2; Activity [33]: 1.6; Activity [34]: 5.1; Activity [10]: Active; Activity [40]: Active; Activity [35]: 45.6; Activity [36]: 3.4; Activity [37]: 2.4; Activity [38]: 1.3; Activity [39]: 49.6; Activity [19]: Active |
